Experimental data of several laboratories.
Lines come from different studies, so protocols differ.

O=C(NCc1ccc(O)cc1)c1cn(Cc2ccc(F)cc2)c2ccc(Oc3ccccc3)cc2c1=O
IC50 (MCF7; cell growth or viability; MTT; 48 h): 78.5 µM

O=C1CCP(=[Se])(c2ccccc2)CC1
IC50 (SW-620; cell growth or viability; MTT; 72 h): > 100 µM

CC[C@H](C)[C@H](NC(=O)[C@H](CCCCN)NC(=O)[C@H](CCCCN)NC(=O)[C@H](CC(C)C)NC(=O)[C@H](CCCCN)NC(=O)[C@H](CCCCN)NC(=O)[C@H](Cc1ccccc1)NC(=O)[C@H](Cc1ccccc1)NC(=O)[C@H](CCCNC(=N)N)NC(=O)[C@H](CCCNC(=N)N)NC(=O)[C@@H](NC(=O)[C@H](CCCCN)NC(=O)[C@H](CCCNC(=N)N)NC(=O)[C@@H](NC(=O)[C@@H](N)Cc1ccc(O)cc1)[C@@H](C)CC)[C@@H](C)CC)C(=O)N[C@@H](CC(C)C)C(=O)N[C@@H](CCCCN)C(=O)N[C@@H](CCCCN)C(N)=O
IC50 (THP-1; cell growth or viability; resazurin): 5.2 µM

N.N.[Cl][Pt][Cl]
IC50 (SW-620; cell growth or viability; MTT; 72 h): 6.7 µM

CC[C@@]1(O)C(=O)OCc2c1cc1n(c2=O)Cc2cc3ccccc3nc2-1
IC50 (MP46; cell growth or viability; ATP luminescence; 72 h): 0.21 µM

O=C(NCc1ccc(F)cc1)c1cn(Cc2ccc(C(F)(F)F)cc2)c2ccc(Oc3ccccc3)cc2c1=O
IC50 (MCF7; cell growth or viability; MTT; 24 h): 8.32 µM

Cc1sc2c(c1C)C(c1ccc(Cl)cc1)=N[C@@H](CC(N)=O)c1nnc(C)n1-2
IC50 (MP46; cell growth or viability; ATP luminescence; 72 h): 0.109 µM

O=C(NCc1ccccc1)c1cn(Cc2ccc(C(F)(F)F)cc2)c2ccc(Oc3ccccc3)cc2c1=O
IC50 (MCF7; cell growth or viability; MTT): < 12 µM

N.N.[Cl][Pt][Cl]
IC50 (MCF7; cell growth or viability; MTT; 48 h): 2 µM

COc1ccc2c(c1OC)CN1CCc3cc4c(cc3[C@@H]1C2)OCO4
IC50 (HepaRG; reactive oxygen species; inhibitor; 16 h): 2.69 µM

S=P1(c2ccccc2)CCCCC1
IC50 (SW-620; cell growth or viability; MTT; 72 h): > 100 µM

CC(C)[C@H](NC(=O)[C@H](Cc1c[nH]c2ccccc12)NC(=O)[C@H](Cc1c[nH]cn1)NC(=O)[C@H](CCCNC(=N)N)NC(=O)[C@H](CCCNC(=N)N)NC(=O)[C@H](Cc1c[nH]c2ccccc12)NC(=O)[C@H](Cc1c[nH]c2ccccc12)NC(=O)[C@H](Cc1c[nH]cn1)NC(=O)[C@H](Cc1c[nH]c2ccccc12)NC(=O)[C@H](CCCNC(=N)N)NC(=O)[C@@H](N)CCCCN)C(=O)N[C@H](C(=O)N[C@@H](Cc1c[nH]c2ccccc12)C(N)=O)C(C)C
IC50 (THP-1; cell growth or viability; MTT): 103 µM
